The values below come from ChEMBL document CHEMBL3046214, “Friedelane triterpenes from Celastrus vulcanicola as photosynthetic inhibitors” (J Agric Food Chem, 2010).

Molecules are shown by their SMILES. The source made the active and inactive calls. The rule behind the calls is not given here.

The test system of one assay is Lolium perenne. Nature of the assay: Inhibition of photosynthetic efficiency in Lolium perenne (perennial ryegrass) at 200 uM measured 24 to 72 hr post compound application. Type of assay: functional. The gist of the method:
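Greenhouse L. perenne sprayed 18 days after emergence (20 mM DMSO stock diluted into 0.05% Tween-20; vehicle-sprayed controls). Leaves dark-adapted 15 min, then excited with 3000 μmol photons m-2 s-1 red light (650 nm) from three LEDs. OJIP transients recorded at room temperature with a Handy PEA. PI(abs) and other parameters are shown on radar plots normalized to control.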

In assay [1] the target is Photosystem II protein D1 (Spinacia oleracea) (UniProt P69560). Briefly: Inhibition of uncoupled photosystem II electron transport and partial reactions in Spinacia oleracea (spinach) leaves assessed as electron transport rate from water to DCPIP at 300 uM measured per mg of chlorophyll relative to untreated control. Also noted: scale not given: the % may be the effect or the level left.

For assay [2] the target is unchanged. Nature of the assay: Inhibition of uncoupled photosystem II electron transport and partial reactions in Spinacia oleracea (spinach) leaves assessed as electron transport rate from water to DCPIP at 200 uM measured per mg of chlorophyll relative to untreated control. Also noted: scale not given: the % may be the effect or the level left.
Assay [3] has the same target. Briefly: Inhibition of uncoupled photosystem II electron transport and partial reactions in Spinacia oleracea (spinach) leaves assessed as electron transport rate from water to SiMo at 100 uM measured per mg of chlorophyll relative to untreated control. Also noted: scale not given: the % may be the effect or the level left. The gist of the method:
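Uncoupled partial PSII reaction from water to silicomolybdate, run in the PSII medium (sorbitol, KCl, MgCl2, KCN, 15 mM tricine-KOH pH 8.0, 6 mM NH4Cl, 20 μg Chl/mL, 1 min light). DCBQ/DBMIB were replaced by 200 μM SiMo plus 10 μM DCMU. Rates are in μequiv e-/h mg Chl, relative to control, three replicates.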

Assay [4] shares this target. Briefly: Inhibition of uncoupled photosystem II electron transport and partial reactions in Spinacia oleracea (spinach) leaves assessed as electron transport rate from water to DCBQ at 300 uM measured per mg of chlorophyll relative to untreated control. Further details: scale not given: the % may be the effect or the level left. The gist of the method: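 Uncoupled PSII water-to-DCBQ rate: 3 mL of 100 mM sorbitol, 10 mM KCl, 5 mM MgCl2, 0.5 mM KCN, 15 mM tricine-KOH pH 8.0, with 100 μM DCBQ, 1 μM DBMIB, 6 mM NH4Cl and chloroplasts at 20 μg Chl/mL, illuminated 1 min. Rates are in μequiv e-/h mg Chl, percent of control, three replicates.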

Assay [5] shares this target. Briefly: Inhibition of uncoupled photosystem II electron transport and partial reactions in Spinacia oleracea (spinach) leaves assessed as electron transport rate from water to DCPIP at 50 uM measured per mg of chlorophyll relative to untreated control. Also noted: scale not given: the % may be the effect or the level left.
The subject of assay [6] is Spinacia oleracea. Nature of the assay: Increase in Magnesium-transporting ATPase activity in Spinacia oleracea (spinach) leaves chloroplasts thylakoids at 300 uM. Put shortly: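 Spinach chloroplasts were isolated in 350 mM sorbitol, 5 mM ascorbate, 20 mM MES pH 6.5, centrifuged at 3000g for 60 s, washed, and resuspended in 35 mM HEPES pH 7.6. Light-triggered Mg2+-ATPase activity of thylakoid membranes was measured as released inorganic phosphate. Ammonium chloride served as positive control.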

In assay [7] the test system is Spinacia oleracea. Briefly: Inhibition of basal electron transport from water to MV in Spinacia oleracea (spinach) leaves chloroplasts up to 300 uM using Clark type electrode system based method. It counts as functional, organism-based.
Assay [8] deals with Spinacia oleracea. Nature of the assay: Inhibition of uncoupled electron transport from water to MV in Spinacia oleracea (spinach) leaves chloroplasts up to 300 uM using Clark type electrode system based method. Type of assay: functional, organism-based. Put shortly: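 Water-to-MV electron transport measured with a Clark electrode in the basal medium (20 μg Chl/mL, 50 μM MV, 15 mM tricine-KOH pH 8.0, 1 min illumination), with 6 mM NH4Cl added as uncoupler.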

The subject of assay [9] is Spinacia oleracea. Nature of the assay: Inhibition of phosphorylating noncyclic electron transport from water to MV in Spinacia oleracea (spinach) leaves chloroplasts up to 300 uM using Clark type electrode system based method. Type of assay: functional. Put shortly:
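Clark-electrode measurement of water-to-MV electron flow in the basal medium (sorbitol, KCl, MgCl2, 0.5 mM KCN, 50 μM MV, 15 mM tricine-KOH pH 8.0; 20 μg Chl/mL; 1 min light), with 1 mM ADP and 3 mM KH2PO4 added.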

In assay [10] the test system is Physalis ixocarpa. Nature of the assay: Inhibition of photosynthetic efficiency in Physalis ixocarpa intact leaves assessed as loss of K-bands at 200 uM measured 72 hr post compound application. It counts as functional, organism-based. The gist of the method:
(§1)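 P. ixocarpa plants sprayed 15 days after emergence (greenhouse, 25-30 °C; 20 mM DMSO stock diluted into 0.05% Tween-20; vehicle-sprayed controls). Leaves dark-adapted 15 min, then excited with 650 nm red LED light at 3000 μmol photons m-2 s-1. Chl a OJIP transients recorded with a Handy PEA at room temperature. PI(abs) is normalized to control; K-, J- and I-bands come from variable fluorescence difference curves; five replicates.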

The subject of assay [11] is Physalis ixocarpa. Briefly: Inhibition of photosynthetic efficiency in Physalis ixocarpa intact leaves assessed as reduction in PI(abs) level at 200 uM measured 48 hr post compound application. Type of assay: functional. The gist of the method: as §1
Assay [12] has as its system Physalis ixocarpa. Nature of the assay: Inhibition of photosynthetic efficiency in Physalis ixocarpa intact leaves assessed as reduction in PI(abs) level at 100 uM measured 48 hr post compound application. Type of assay: functional. Put shortly: as §1
In assay [13] the test system is Physalis ixocarpa. Briefly: Inhibition of photosynthetic efficiency in Physalis ixocarpa intact leaves assessed as effect on OJIP transients at 100 uM measured 24 hr post compound application. Type of assay: functional, organism-based. The gist of the method:
as §1

As to `C[C@H]1C(=O)CC[C@@H]2[C@]1(C)CC[C@H]1[C@@]2(C)CC[C@@]2(C)[C@@H]3CC(C)(C)CC[C@]3(CO)CC[C@]12C` [CANOPHYLLOL], the inhibition result with Lolium perenne and in the assay on Physalis ixocarpa [13] was “inactive” each time. Moreover, the Activity was found to be 100% in [1]; 95% in assay [2]; 20% in [3]; 44% in assay [4]; 105% in [5]; 126% with Spinacia oleracea [6]. The inhibition result in the assay with Spinacia oleracea [7], with Spinacia oleracea [8], in the assay on Spinacia oleracea [9] and in the assay with Physalis ixocarpa [10] was “Active” in each case. Moreover, in the assay with Physalis ixocarpa [11], the inhibition at 200 µM was determined as 10%. In addition, the inhibition at 100 µM in the assay on Physalis ixocarpa [12] came out at 10%.
